Test results from ChEMBL document CHEMBL2331137, “Scopoletin and scopolin isolated from Artemisia iwayomogi suppress differentiation of osteoclastic macrophage RAW 264.7 cells by scavenging reactive oxygen species” (J Nat Prod, 2013).
Activity calls are given as the source filed them. The calls are words filed in the database; no cut-off is given here.

Experiments:
[1] = system: RAW264.7; assay: Inhibition of hydrogen peroxide level in RANKL-treated mouse RAW264.7 cells at 10 uM by DHR fluorescence intensity assay; type: functional, cell-based
[2] = system: RAW264.7; assay: Antiosteoporotic activity in mouse RAW264.7 cells assessed as inhibition of RANKL-induced osteoclastogenesis measured as reduction in TRAP activity for 5 days by ELISA; type: functional, cell-based
Procedure, shortened: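 RAW 264.7 cells differentiated 5 days with 50 ng/mL RANKL plus test samples, medium changed every 2 days. Cells then washed with ice-cold PBS, fixed in 3.5% formaldehyde (10 min) and ethanol–acetone 1:1 (1 min). They were incubated 1 h in 50 mM citrate pH 4.5 with 10 mM sodium tartrate and 6 mM PNPP, stopped in 0.1 N NaOH, A405. Expressed as % of untreated control; n = 3.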

[3] = system: RAW264.7; assay: Antiosteoporotic activity in mouse RAW264.7 cells assessed as inhibition of RANKL-induced osteoclastogenesis measured as reduction in TRAP number for 5 days by light microscopy; type: functional, cell-based
Procedure, shortened: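 RAW 264.7 cells seeded at 3 × 10^4/well and given test samples in differentiation medium with 50 ng/mL RANKL, changed every 2 days, for 5 days. Cells fixed in 3.5% formaldehyde 10 min and stained 1 h at 37 °C with a leukocyte acid phosphatase kit. TRAP-positive cells with ≥3 nuclei counted by light microscopy. Expressed as % of RANKL-treated cells; mean ± SD, n = 3.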

[4] = system: RAW264.7; assay: Cytotoxicity against mouse RAW264.7 cells at 1 to 10 uM for 5 days by MTT assay; type: cell-based; conditions: raw264.7, 120 h
Procedure, shortened: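 MTT assay: RAW 264.7 cells (2 × 10^4 cells/mL) in DMEM with 10% FBS at 37 °C, 5% CO2, treated with 1–10 μM samples for 5 days. MTT then added for 1 h at 37 °C, formazan dissolved in DMSO, A570 read; percentage proliferation calculated.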

[5] = system: HepG2; assay: Antioxidant activity against H2O2-induced intracellular oxidative stress in human HepG2 cells assessed as DCF fluorescence intensity at 1 to 10 uM; type: functional, cell-based
Procedure, shortened: (§1)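 HepG2 cells cultured 24 h in DMEM, then given compounds (1–10 μM, in DMSO) for 30 min and washed. Stress induced in HBSS with 60 μM AAPH or 1 mM H2O2 for 30 min. DCFH-DA added at 40 μM final, 30 min at 37 °C in the dark; DCF read at Ex 485/Em 535 nm. Trolox 10 μM as reference; % of untreated cells, n = 3.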

[6] = system: HepG2; assay: Antioxidant activity against […]-induced intracellular oxidative stress in human HepG2 cells assessed as DCF fluorescence intensity at 1 to 10 uM; type: functional, cell-based; procedure, shortened: as §1
[7] = Antioxidant activity assessed as reduction of Cu2+ to Cu+ measured as copper (I) level at 1 uM measured for 1 hr; type: functional
Procedure, shortened: (§2)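 Copper-reducing assay: compounds in ethanol mixed with 0.5 mM CuCl2 and 0.75 mM neocuproine (Cu+ chelator) in 10 mM phosphate buffer. Absorbance at 454 nm read for 1 h; reducing capacity expressed in μM. Trolox as reference; mean ± SD of three experiments.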

[8] = Antioxidant activity assessed as trolox equivalents of peroxyl radical scavenging activity at 1 uM by ORAC assay; type: functional
Procedure, shortened: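 ORAC: fluorescein (40 nM final) exposed to AAPH (20 mM final) as peroxyl radical source, fluorescence recorded every 2 min relative to the initial reading. Net area under the decay curve versus blank computed and expressed as Trolox equivalents, with Trolox at 1 μM as reference; three experiments.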

[9] = system: RAW264.7; assay: Inhibition of RANKL-induced ROS generation in mouse RAW264.7 cells at 10 uM by DCF fluorescence intensity assay (reference value: 143.7%); values are per cent of control
[10] = system: RAW264.7; assay: Inhibition of RANKL-induced superoxide anion level in mouse RAW264.7 cells at 10 uM by DHE fluorescence intensity assay (reference value: 176.7%); values are per cent of control
[11] = Antioxidant activity assessed as reduction of Cu2+ to Cu+ measured as copper (I) level at 10 uM measured for 1 hr (reference value: 2.1 uM); type: functional; procedure, shortened: as §2

Structure (SMILES) | inhibition [1] | inhibition [2] | inhibition [3] | Activity [4] | Activity [5] | Activity [6] | Activity [7] | Activity [8] [equiv] | level, % of control at 10 µM [9] [%] | level, % of control at 10 µM [10] [%] | Activity [11]
COc1cc2ccc(=O)oc2cc1O [SCOPOLETIN] | inactive | Dose-dependent effect | Dose-dependent effect | Non-toxic | Active | Active | Active | 3.3 | 132 | 158 | 
COc1cc2ccc(=O)oc2cc1O[C@@H]1O[C@H](CO)[C@@H](O)[C@H](O)[C@H]1O [SCOPOLIN] | inactive | Dose-dependent effect | Dose-dependent effect | Non-toxic | Active |  |  | 0.4 | 127 | 149 | inactive
Cc1c(C)c2c(c(C)c1O)CCC(C)(C(=O)O)O2 (stereo not given) |  |  |  |  |  |  | 1.5 µM |  |  |  | 
